According to ChEMBL document CHEMBL3779881, “Property Focused Structure-Based Optimization of Small Molecule Inhibitors of the Protein-Protein Interaction between Menin and Mixed Lineage Leukemia (MLL)” (J Med Chem, 2016):

Experiments:
Bone marrow cell = assay: Selectivity index, ratio of GI50 for Hoxa9/Meis1 transformed mouse bone marrow cells to GI50 for MLL-AF9 transformed mouse bone marrow cells; type: functional
[1] = Growth inhibition of MLL-AF9 transformed mouse bone marrow cells after 7 days by MTT assay; type: functional; settings: Bone marrow cell, 168 h
[2] = Growth inhibition of Hoxa9/Meis1 transformed mouse bone marrow cells after 7 days by MTT assay; type: functional; settings: Bone marrow cell, 168 h
[3] = Half life in CD-1 mouse liver microsomes at 1 uM after 3 to 60 mins by LC-MS/MS analysis; type: ADME
[4] = target: Menin/Histone-lysine N-methyltransferase MLL (Homo sapiens, UniProt O00255); assay: Inhibition of menin-MLL interaction (unknown origin) after 1 hr by fluorescence polarization assay; type: protein assay
Chain of Menin/Histone-lysine N-methyltransferase MLL (O00255 whole entry): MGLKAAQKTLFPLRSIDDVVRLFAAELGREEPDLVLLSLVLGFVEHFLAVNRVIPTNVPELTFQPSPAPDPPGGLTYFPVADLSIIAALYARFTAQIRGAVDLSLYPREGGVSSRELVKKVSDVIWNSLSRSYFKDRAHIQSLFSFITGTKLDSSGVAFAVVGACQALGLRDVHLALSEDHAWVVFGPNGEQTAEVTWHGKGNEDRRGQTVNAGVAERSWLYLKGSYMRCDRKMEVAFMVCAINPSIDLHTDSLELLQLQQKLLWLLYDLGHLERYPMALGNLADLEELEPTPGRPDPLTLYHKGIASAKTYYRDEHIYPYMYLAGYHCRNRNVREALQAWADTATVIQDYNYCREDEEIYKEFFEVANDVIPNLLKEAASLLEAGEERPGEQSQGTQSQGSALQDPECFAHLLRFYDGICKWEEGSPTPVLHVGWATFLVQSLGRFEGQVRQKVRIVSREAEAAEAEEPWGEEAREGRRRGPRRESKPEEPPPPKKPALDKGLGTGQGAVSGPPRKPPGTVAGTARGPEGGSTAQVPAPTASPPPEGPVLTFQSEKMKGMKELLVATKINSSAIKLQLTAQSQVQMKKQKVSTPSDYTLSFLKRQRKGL
Chain of Menin/Histone-lysine N-methyltransferase MLL (Q03164 1-2718 partner limits assumed): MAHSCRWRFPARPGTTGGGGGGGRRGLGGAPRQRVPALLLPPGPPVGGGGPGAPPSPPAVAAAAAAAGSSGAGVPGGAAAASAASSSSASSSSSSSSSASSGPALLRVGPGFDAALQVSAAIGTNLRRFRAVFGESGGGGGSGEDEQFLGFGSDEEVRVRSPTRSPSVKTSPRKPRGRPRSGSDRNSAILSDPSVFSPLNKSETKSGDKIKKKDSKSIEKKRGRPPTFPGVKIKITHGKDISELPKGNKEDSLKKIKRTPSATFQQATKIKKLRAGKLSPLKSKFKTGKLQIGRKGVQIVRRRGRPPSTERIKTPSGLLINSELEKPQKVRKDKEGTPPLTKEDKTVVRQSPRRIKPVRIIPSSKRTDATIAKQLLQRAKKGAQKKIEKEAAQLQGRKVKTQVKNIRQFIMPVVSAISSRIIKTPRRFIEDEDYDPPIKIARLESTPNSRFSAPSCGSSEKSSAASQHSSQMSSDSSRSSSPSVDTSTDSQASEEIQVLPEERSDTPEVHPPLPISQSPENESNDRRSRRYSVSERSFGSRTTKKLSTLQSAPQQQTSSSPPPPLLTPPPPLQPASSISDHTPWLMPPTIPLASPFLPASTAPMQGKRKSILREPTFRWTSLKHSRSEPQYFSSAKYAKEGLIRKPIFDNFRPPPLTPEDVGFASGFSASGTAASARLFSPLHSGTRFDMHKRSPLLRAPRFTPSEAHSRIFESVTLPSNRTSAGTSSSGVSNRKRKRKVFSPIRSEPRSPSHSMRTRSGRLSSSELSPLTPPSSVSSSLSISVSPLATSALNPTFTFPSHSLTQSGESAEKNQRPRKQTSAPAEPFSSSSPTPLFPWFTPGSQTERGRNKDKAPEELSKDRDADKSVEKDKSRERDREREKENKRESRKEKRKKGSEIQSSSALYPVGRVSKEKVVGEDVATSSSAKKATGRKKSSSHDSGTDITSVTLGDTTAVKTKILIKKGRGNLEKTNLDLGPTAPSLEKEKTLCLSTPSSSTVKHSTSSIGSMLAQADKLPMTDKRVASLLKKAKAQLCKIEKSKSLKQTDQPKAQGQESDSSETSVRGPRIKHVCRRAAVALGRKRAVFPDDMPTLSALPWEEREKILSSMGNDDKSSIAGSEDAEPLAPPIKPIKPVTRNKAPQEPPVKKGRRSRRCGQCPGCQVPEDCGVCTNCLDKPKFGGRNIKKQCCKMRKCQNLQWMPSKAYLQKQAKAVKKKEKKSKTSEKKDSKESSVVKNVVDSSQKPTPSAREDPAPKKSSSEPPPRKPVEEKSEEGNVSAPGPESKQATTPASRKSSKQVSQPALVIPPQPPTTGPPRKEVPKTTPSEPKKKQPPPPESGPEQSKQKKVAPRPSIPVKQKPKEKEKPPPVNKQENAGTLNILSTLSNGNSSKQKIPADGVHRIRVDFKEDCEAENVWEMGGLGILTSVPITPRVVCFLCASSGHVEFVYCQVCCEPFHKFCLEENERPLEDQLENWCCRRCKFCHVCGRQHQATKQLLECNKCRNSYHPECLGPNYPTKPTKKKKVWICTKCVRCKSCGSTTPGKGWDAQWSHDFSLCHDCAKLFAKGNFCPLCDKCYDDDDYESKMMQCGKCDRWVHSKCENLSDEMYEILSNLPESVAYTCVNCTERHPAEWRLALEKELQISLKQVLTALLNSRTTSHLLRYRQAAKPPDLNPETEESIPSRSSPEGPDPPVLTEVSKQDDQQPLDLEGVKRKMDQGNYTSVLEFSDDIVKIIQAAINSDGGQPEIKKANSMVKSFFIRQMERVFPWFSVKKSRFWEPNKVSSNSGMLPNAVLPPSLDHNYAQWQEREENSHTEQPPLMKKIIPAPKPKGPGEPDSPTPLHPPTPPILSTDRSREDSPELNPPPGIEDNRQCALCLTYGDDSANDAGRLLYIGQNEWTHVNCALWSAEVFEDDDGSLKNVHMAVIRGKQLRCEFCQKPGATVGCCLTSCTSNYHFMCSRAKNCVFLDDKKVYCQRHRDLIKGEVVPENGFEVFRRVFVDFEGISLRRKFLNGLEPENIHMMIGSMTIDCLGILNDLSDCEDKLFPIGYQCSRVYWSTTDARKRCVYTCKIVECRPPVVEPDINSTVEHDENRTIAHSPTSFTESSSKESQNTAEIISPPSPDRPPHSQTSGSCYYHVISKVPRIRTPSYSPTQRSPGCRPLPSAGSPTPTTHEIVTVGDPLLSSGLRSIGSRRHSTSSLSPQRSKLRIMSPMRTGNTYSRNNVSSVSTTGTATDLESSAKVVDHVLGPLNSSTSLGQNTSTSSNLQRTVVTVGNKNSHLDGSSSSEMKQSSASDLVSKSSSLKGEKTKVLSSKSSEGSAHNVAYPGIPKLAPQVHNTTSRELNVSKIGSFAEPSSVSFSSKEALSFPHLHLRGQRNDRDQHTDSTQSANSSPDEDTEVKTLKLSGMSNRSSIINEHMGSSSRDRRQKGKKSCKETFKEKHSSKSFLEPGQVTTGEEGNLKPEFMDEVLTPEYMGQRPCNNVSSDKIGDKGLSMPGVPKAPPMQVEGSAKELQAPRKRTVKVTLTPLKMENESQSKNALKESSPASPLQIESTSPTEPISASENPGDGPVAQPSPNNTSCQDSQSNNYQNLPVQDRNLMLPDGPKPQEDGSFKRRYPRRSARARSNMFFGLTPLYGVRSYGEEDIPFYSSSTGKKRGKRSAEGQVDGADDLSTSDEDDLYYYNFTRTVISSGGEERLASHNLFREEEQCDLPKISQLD
Chain of Menin/Histone-lysine N-methyltransferase MLL (Q03164 2719-3969 partner limits assumed): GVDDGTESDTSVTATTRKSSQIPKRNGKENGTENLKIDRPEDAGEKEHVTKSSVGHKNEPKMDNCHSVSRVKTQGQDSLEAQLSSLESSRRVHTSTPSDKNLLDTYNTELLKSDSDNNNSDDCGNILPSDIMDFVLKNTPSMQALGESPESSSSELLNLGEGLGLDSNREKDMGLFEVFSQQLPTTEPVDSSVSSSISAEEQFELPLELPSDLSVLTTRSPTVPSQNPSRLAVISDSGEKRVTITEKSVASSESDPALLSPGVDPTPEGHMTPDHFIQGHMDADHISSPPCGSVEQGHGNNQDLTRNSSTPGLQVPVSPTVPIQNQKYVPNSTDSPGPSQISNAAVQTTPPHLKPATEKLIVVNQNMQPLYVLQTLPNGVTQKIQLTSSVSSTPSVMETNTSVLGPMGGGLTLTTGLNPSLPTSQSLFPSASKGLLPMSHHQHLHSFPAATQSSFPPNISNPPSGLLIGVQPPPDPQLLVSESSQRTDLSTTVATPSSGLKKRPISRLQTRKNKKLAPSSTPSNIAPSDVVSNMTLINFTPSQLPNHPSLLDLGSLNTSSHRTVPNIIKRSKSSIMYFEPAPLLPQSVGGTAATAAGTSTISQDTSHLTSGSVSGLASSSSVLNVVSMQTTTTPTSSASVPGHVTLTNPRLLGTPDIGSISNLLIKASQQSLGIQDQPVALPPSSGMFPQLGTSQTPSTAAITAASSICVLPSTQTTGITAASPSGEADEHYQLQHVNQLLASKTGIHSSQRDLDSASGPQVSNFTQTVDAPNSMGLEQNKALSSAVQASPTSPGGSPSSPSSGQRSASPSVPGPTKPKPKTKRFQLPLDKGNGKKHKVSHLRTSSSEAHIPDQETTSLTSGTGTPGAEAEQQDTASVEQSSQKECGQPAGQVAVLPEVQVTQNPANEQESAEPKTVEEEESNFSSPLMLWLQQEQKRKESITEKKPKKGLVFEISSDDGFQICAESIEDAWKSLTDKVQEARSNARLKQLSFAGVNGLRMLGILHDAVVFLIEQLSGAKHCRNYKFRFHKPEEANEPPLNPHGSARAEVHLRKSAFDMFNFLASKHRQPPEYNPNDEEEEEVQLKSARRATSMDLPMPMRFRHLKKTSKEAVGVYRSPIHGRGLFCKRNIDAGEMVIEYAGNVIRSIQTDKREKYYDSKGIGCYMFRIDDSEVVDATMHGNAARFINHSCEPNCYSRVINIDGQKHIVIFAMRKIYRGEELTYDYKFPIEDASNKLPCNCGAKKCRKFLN

Mus musculus [5] = assay: Oral bioavailability in C57BL/6 mouse at 30 mg/kg after 24 hrs by LC-MS/MS analysis; type: ADME, organism-based; settings: in vivo
Summary of the method: (§1)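 Female C57BL/6 mice dosed iv at 15 mg/kg or orally at 30 mg/kg in 25% DMSO/25% PEG-400/50% PBS (v/v). Serial 50 μL blood samples collected over 24 h (8 h in one experiment), spun to plasma; concentrations by validated LC-MS/MS in positive-ion MRM mode; parameters from noncompartmental analysis.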

Mus musculus [6] = assay: Tmax in C57BL/6 mouse plasma at 30 mg/kg, po after 24 hrs by LC-MS/MS analysis; type: ADME, organism-based; settings: in vivo; summary of the method: as §1
Mus musculus [7] = assay: AUC in C57BL/6 mouse at 15 mg/kg, iv after 24 hrs by LC-MS/MS analysis; type: ADME, organism-based; set-up: dose 15 mg/kg, time < 24 hr, route intravenous; settings: in vivo; summary of the method: as §1
Mus musculus [8] = assay: AUC in C57BL/6 mouse at 30 mg/kg, po after 24 hrs by LC-MS/MS analysis; type: ADME, organism-based; set-up: time < 24 hr, dose 30 mg/kg, route oral; settings: in vivo; summary of the method: as §1
Mus musculus [9] = assay: Volume of distribution at steady state in C57BL/6 mouse at 15 mg/kg, iv after 24 hrs by LC-MS/MS analysis; type: ADME, organism-based; settings: in vivo; summary of the method: as §1
Mus musculus [10] = assay: Cmax in C57BL/6 mouse plasma at 30 mg/kg, po after 24 hrs by LC-MS/MS analysis; type: ADME, organism-based; set-up: dose 30 mg/kg, route oral; settings: in vivo; summary of the method: as §1
[11] = Clearance in C57BL/6 mouse at 15 mg/kg, iv after 24 hrs by LC-MS/MS analysis; type: ADME, organism-based; settings: in vivo; summary of the method: as §1
Mus musculus [12] = assay: Half life in C57BL/6 mouse at 15 mg/kg, iv after 24 hrs by LC-MS/MS analysis; type: ADME, organism-based; settings: in vivo; summary of the method: as §1
Mus musculus [13] = assay: Half life in C57BL/6 mouse at 30 mg/kg, po after 24 hrs by LC-MS/MS analysis; type: ADME, organism-based; settings: in vivo; summary of the method: as §1

SMILES	RatioGI50 (Bone marrow cell)	GI50 [1] [µM]	GI50 [2] [µM]	t1/2 [3] [min]	IC50 [4] [µM]	further results
Cc1c(CN2CCC(Nc3ncnc4sc(CC(F)(F)F)cc34)CC2)ccc2c1cc(C#N)n2CCO	13	0.44	5.6	23	0.044	
Cc1c(CN2CCC(Nc3ncnc4sc(CC(F)(F)F)cc34)CC2)c(O)cc2c1cc(C#N)n2Cc1c[nH]nn1	24	0.42	10	25	0.017	
Cc1c(C#N)[nH]c2ccc(CN3CCC(Nc4ncnc5sc(CC(F)(F)F)cc45)CC3)cc12		2.6		4.8	0.111	
N#Cc1[nH]c2ccc(CN3CCC(Nc4ncnc5sc(CC(F)(F)F)cc45)CC3)cc2c1F		1.7		5.7	0.096	
CO[C@@H](CO)Cn1c(C#N)cc2cc(CN3CCC(Nc4ncnc5sc(CC(F)(F)F)cc45)CC3)ccc21	27	0.36	9.7	< 3	0.04	
COc1cc2c(cc(C#N)n2CC(N)=O)c(C)c1CN1CCC(Nc2ncnc3sc(CC(F)(F)F)cc23)CC1	>60	0.42	> 25	> 60	0.037	
Cc1c(CN2CCC(Nc3ncnc4sc(CC(F)(F)F)cc34)CC2)ccc2[nH]c(C#N)cc12		0.2	5.6			
Cc1c(CN2CCC(Nc3ncnc4sc(CC(F)(F)F)cc34)CC2)c(O)cc2c1cc(C#N)n2Cc1cn[nH]c1	48	0.27	13	25	0.018	
N#Cc1cc2cc(CN3CCC(Nc4ncnc5sc(CC(F)(F)F)cc45)CC3)ccc2n1C[C@@H](O)CO	>24	1.7	> 40	48	0.046	
N#Cc1cc2c(Cl)c(CN3CCC(Nc4ncnc5sc(CC(F)(F)F)cc45)CC3)ccc2[nH]1	10	1.1	11	28	0.022	
CC(C(N)=O)n1c(C#N)cc2cc(CN3CCC(Nc4ncnc5sc(CC(F)(F)F)cc45)CC3)ccc21 (configuration not stated)					0.244	
N#Cc1[nH]c2ccc(CN3CCC(Nc4ncnc5sc(CC(F)(F)F)cc45)CC3)cc2c1N		5.2		27	0.124	
Cc1c(CN2CCC(Nc3ncnc4sc(CC(F)(F)F)cc34)CC2)ccc2c1cc(C#N)n2Cc1c[nH]nn1	32	0.25	8	59	0.023	
N#Cc1cc2cc(CN3CCC(Nc4ncnc5sc(CC(F)(F)F)cc45)CC3)c(O)cc2[nH]1	>56	0.18	> 10	6.6	0.02	
N#Cc1cc2cc(CN3CCC(Nc4ncnc5sc(CC(F)(F)F)cc45)CC3)c(F)cc2[nH]1	>4	3	> 12	9	0.109	
CC(C)OC(CO)Cn1c(C#N)cc2cc(CN3CCC(Nc4ncnc5sc(CC(F)(F)F)cc45)CC3)ccc21 (configuration not stated)	19	0.18	3.5	< 3	0.023	

SMILES	RatioGI50 (Bone marrow cell)	GI50 [1] [µM]	GI50 [2] [µM]	t1/2 [3] [min]	IC50 [4] [µM]	further results
COc1cc2[nH]c(C#N)cc2cc1CN1CCC(Nc2ncnc3sc(CC(F)(F)F)cc23)CC1	47	0.34	16	3.7	0.022	
N#Cc1cc2cc(CN3CCC(Nc4ncnc5sc(CC(F)(F)F)cc45)CC3)ccc2n1CC(O)CO (racemic)	>3.5	3.4	> 12	> 60	0.037	
Cc1c(CN2CCC(Nc3ncnc4sc(CC(F)(F)F)cc34)CC2)c(O)cc2[nH]c(C#N)cc12	55	0.22	12	56	0.027	F (Mus musculus [5]): 34%; Tmax (Mus musculus [6]): 120 min; AUC (Mus musculus [7]): 5.666 µg·h/mL; AUC (Mus musculus [8]): 3.846 µg·h/mL; Vdss (Mus musculus [9]): 4.454 L/kg; Cmax (Mus musculus [10]): 0.649 µg/mL; clearance [11]: 2.65 L/h/kg; t1/2 (Mus musculus [12]): 102 min; t1/2 (Mus musculus [13]): 240 min
CCOc1cc2[nH]c(C#N)cc2cc1CN1CCC(Nc2ncnc3sc(CC(F)(F)F)cc23)CC1	12	0.45	5.3	11	0.047	
COc1cc2c(cc(C#N)n2CCO)c(C)c1CN1CCC(Nc2ncnc3sc(CC(F)(F)F)cc23)CC1	69	0.36	15	7.8	0.016	
Cc1c(CN2CCC(Nc3ncnc4sc(CC(F)(F)F)cc34)CC2)ccc2c1cc(C#N)n2CC(N)=O	>53	0.47	> 25	59	0.027	
COCC(O)Cn1c(C#N)cc2cc(CN3CCC(Nc4ncnc5sc(CC(F)(F)F)cc45)CC3)ccc21 (configuration not stated)		2.1		< 3	0.101	
N#Cc1cc2cc(CN3CCC(Nc4ncnc5sc(CC(F)(F)F)cc45)CC3)ccc2n1Cc1cn[nH]c1	27	0.26	6.9	8.3	0.023	
N#Cc1cc2cc(CN3CCC(Nc4ncnc5sc(CC(F)(F)F)cc45)CC3)ccc2n1Cc1c[nH]nn1	30	0.33	10	11	0.027	
Cc1c(CN2CCC(Nc3ncnc4sc(CC(F)(F)F)cc34)CC2)c(O)cc2c1cc(C#N)n2CCO	25	0.4	10	11	0.027	
CO[C@H](CO)Cn1c(C#N)cc2cc(CN3CCC(Nc4ncnc5sc(CC(F)(F)F)cc45)CC3)ccc21	11	0.66	6.9	5.2	0.037	
COc1cc2c(cc1CN1CCC(Nc3ncnc4sc(CC(F)(F)F)cc34)CC1)cc(C#N)n2Cc1cn[nH]c1	23	0.29	6.7	35	0.024	
N#Cc1cc2cc(CN3CCC(Nc4ncnc5sc(CC(F)(F)F)cc45)CC3)ccc2n1CCO	5.6	1.1	6.2	18	0.035	
N#Cc1cc2cc(CN3CCC(Nc4ncnc5sc(CC(F)(F)F)cc45)CC3)ccc2n1C[C@H](O)CO		3.8		> 60	0.042	
COc1cc2c(cc(C#N)n2Cc2c[nH]nn2)c(C)c1CN1CCC(Nc2ncnc3sc(CC(F)(F)F)cc23)CC1	22	0.41	9	32	0.016	
